Source: PubChem (several laboratories)
SR-BI uptake up: activators of SR-BI mediated DiI-HDL uptake, primary screen, ldlA[mSR-BI] CHO cells, DiI fluorescence. 3 h; 100 = double the neutral-control signal. activation, % at 12.5 µM. hit rate 0.096% among 320,000;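 active means mean replicate activation of at least 60% and every replicate at or above 60%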;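 further: 0% = median plate neutral-control signal and 100% = twice that signal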
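System: LDL receptor-deficient CHO ldlA cells overexpressing murine SR-BI | Timing: 3 h uptake period with compound, 37 °C | Medium: HEPES-buffered (25 mM, pH 7.4) F12 plus 0.5% BSA | Dosing: Single-point compound dose | Signal: Bottom-read fluorescence, 550/595 nm | Read-out: Retained DiI signal reflecting DiI-HDL uptake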
FXN GAA850 act: FXN promoter activators, primary screen, cell-based, luciferase luminescence, HEK293 lucGAA850; activation, % at 6 µM; HEK293 lucGAA850 FXN promoter luciferase reporter, 24 h; percent of 10 µM SAHA response; hit rate 0.56% among 360,000; AID 540364, 2011;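 active means activation above the average of all compounds screened plus 3 SD, cutoff fixed separately per campaign, cut at about 7.5% in these data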;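 further: 0% = DMSO wells and 100% = 10 µM SAHA wells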
ABCB6 inh MLPCN: ABCB6 transporter inhibitors, primary screen, K562-ABCB6 cells, flow cytometry, MLPCN library | hit rate 0.19% among 360,000 | ATP-binding cassette sub-family B member 6 (Homo sapiens), Q9NP58 | AID 602162, 2011 | K562-ABCB6 porphyrin accumulation, 1 h; active compounds read low | fluorescence ratio to DMSO, % at 10 µM;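 active means fluorescence ratio to DMSO below 75%, the collection mean minus 3 SD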;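 further: signal is porphyrin accumulated inside mitochondria; 100% equals median channel fluorescence of DMSO control wells; lower ratio means ABCB6 inhibition with less porphyrin fluorescence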
SR-BI DiI inh: inhibitors of SR-BI mediated HDL lipid uptake, primary screen, ldlA[mSR-BI] cells, fluorescence, single point; Scavenger receptor class B member 1 (Mus musculus), Q61009; ldlA[mSR-BI] CHO cells, DiI-HDL uptake fluorescence, 3 h; inhibition, % at 12.5 µM; hit rate 0.96% among 320,000; AID 488896, 2010;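 active means mean replicate inhibition of at least 70% and a set share of replicates each scoring 70 or more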;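 further: 0% = median of neutral control wells and 100% = median of positive control wells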
HIF activator: HIF pathway transcriptional activators, primary screen, cell-based, U2OS HRE-luciferase, luminescence; activation, % at 7.5 µM (by protocol); AID 1910, 2009; U2OS HRE-luciferase reporter; normalized: DMSO 0%, desferrioxamine 100%; hit rate 0.32% among 300,000;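 active means mean activation of at least 10% of the iron chelator positive control signal, with at least half of replicates also reaching 10%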
AHR act: AHR activators, primary screen, cell-based, luminescence, luciferase reporter, human; AHR-responsive luciferase reporter cells; Aryl hydrocarbon receptor (Homo sapiens), P35869; hit rate 2.5% among 320,000; activation, % at 5 µM; in the data active means activation above about 47%;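 further: 0% = vehicle wells and 100% = reference agonist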
An asterisk follows results filed as active. Compounds with a hit are over-represented: about 3.9% of the library has one in this group of screens.

`COc1ccc(N/N=C/c2c(C(=O)O)ccc3ccccc23)cc1` gave FXN GAA850 act -7, ABCB6 inh MLPCN 102, HIF activator 50* and AHR act 13.
Screening COCCN1CC(=O)N2C(c3cccc(C)c3)c3[nH]c4ccccc4c3C[C@H]2C1=O (some centres not stated) returned SR-BI uptake up -68, FXN GAA850 act -1, ABCB6 inh MLPCN 96, SR-BI DiI inh 68, HIF activator -1 and AHR act 10.
COc1ccc(-c2c(-c3cc(OC)cc(OC)c3)n(C)c3ccc(-c4ccc5[nH]ccc5c4)cc23)cc1 was read as SR-BI uptake up -76, FXN GAA850 act 0, ABCB6 inh MLPCN 99, SR-BI DiI inh 76* and AHR act 2.
Screening O=C(Nc1ccccc1OC(F)F)c1oc2ccccc2c1COc1ccccc1 returned SR-BI uptake up -14, FXN GAA850 act 4, ABCB6 inh MLPCN 98, SR-BI DiI inh 14, HIF activator 0 and AHR act 49*.
For CCCCNc1c(-c2ccc(OC)c(SC(C)CC)c2)nc2cc(C)ccn12 (configuration not stated) the results were SR-BI uptake up -45, FXN GAA850 act 0, ABCB6 inh MLPCN 103, SR-BI DiI inh 45 and AHR act 9.
CCN(CC)c1ccc(NC(=O)CSc2nc3ccccc3c(=O)[nH]2)cc1 was read as FXN GAA850 act 1, ABCB6 inh MLPCN 96, HIF activator 0 and AHR act 63*.
For CCCC(=O)c1ccc(N2CCN(C(=O)c3cccs3)CC2)c(F)c1 the results were SR-BI uptake up -3, FXN GAA850 act 2, ABCB6 inh MLPCN 95, SR-BI DiI inh 3, HIF activator 0 and AHR act 5.
For C=CCn1c(SCc2ccccc2)nc2scc(-c3ccc(C)o3)c2c1=O the results were SR-BI uptake up 6, FXN GAA850 act 1, ABCB6 inh MLPCN 109, SR-BI DiI inh -6, HIF activator 0 and AHR act -2.
OCc1c[nH]c2ccccc12 was read as SR-BI uptake up -16, FXN GAA850 act -2, ABCB6 inh MLPCN 108, SR-BI DiI inh 16 and AHR act 53*.
`C=CCn1c(SCC(=O)NC2CC2)nnc1-c1ccccn1` gave SR-BI uptake up 22, FXN GAA850 act 1, ABCB6 inh MLPCN 97, SR-BI DiI inh -22, HIF activator 0 and AHR act 1.
Screening C/C(=N\Nc1nc2ccccc2[nH]1)c1ccc2c(c1)OCO2 returned SR-BI uptake up -24, FXN GAA850 act 4, ABCB6 inh MLPCN 98, SR-BI DiI inh 24, HIF activator 1 and AHR act 128*.
Cn1c(COc2ccc(F)cc2)nnc1SCC(=O)NC1CC1 was read as SR-BI uptake up 15, FXN GAA850 act -1, ABCB6 inh MLPCN 98, SR-BI DiI inh -15, HIF activator 0 and AHR act -2.
`COc1ccc(/C=C(\NC(=O)c2ccc([N+](=O)[O-])cc2)C(=O)NCCN2CCOCC2)cc1` gave FXN GAA850 act 3, ABCB6 inh MLPCN 100, HIF activator -20 and AHR act 0.
Screening CC(C)(CNS(=O)(=O)c1ccc2ccccc2c1)N1CCOCC1 returned SR-BI uptake up 21, FXN GAA850 act -2, ABCB6 inh MLPCN 99, SR-BI DiI inh -21 and AHR act 4.
Screening Cc1ccc(-c2nc(NC(=O)c3nn(C)cc3[N+](=O)[O-])sc2C)cc1C returned SR-BI uptake up -74, FXN GAA850 act 0, ABCB6 inh MLPCN 85, SR-BI DiI inh 74*, HIF activator -4 and AHR act -6.
`O=C(NNC(=O)c1ccccc1O)c1ccc(Cl)cc1` gave SR-BI uptake up -88, FXN GAA850 act 5, ABCB6 inh MLPCN 99, SR-BI DiI inh 88*, HIF activator 3 and AHR act -2.
For CCCCC(=O)NC(c1ccccc1OC)c1ccc2cccnc2c1O (configuration not stated) the results were SR-BI uptake up 10, FXN GAA850 act -9, ABCB6 inh MLPCN 97, SR-BI DiI inh -10, HIF activator 63* and AHR act 2.
